In the library only some 3.8% were active in any assay of this set; here they are far more common.
TMEM16A inh: mouse TMEM16A channel inhibition, primary screen; Q8BHY3; HEK293 TMEM16A/YFP iodide influx fluorescence, ionomycin; normalized B-score (activity score, 25-100; higher = stronger inhibition) at 10 µM; 310,000 compounds, 1.2% hits;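 active means ratio plate-corrected score three or more library SD toward inhibition, starting fluorescence score within five deviations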;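 further: score derived from kinetic fluorescence span divided by baseline fluorescence per well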
CSC inhib: cancer stem cell inhibition. cancer stem cell-like cells viability, luminescence. inhibition, % at 7.5 µM. 300,000 compounds, 1.1% hits. AID 2717; in the data active means inhibition above about 75%; tested in HMLE shEcad cells
Beta cell apopt: blocks beta cell apoptosis; INS-1E cytokine-induced death, ATP luminescence, 48 h; percent of positive-control rescue, neutral wells zero; 300,000 compounds, 0.8% hits; protection from apoptosis, % (concentration not given with the values);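 active means Every replicate reaches about 75%, or at least half do and their mean reaches it too, limit read from the data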;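 further: higher means more ATP so stronger rescue from cytokine killing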
MC4R antagonist: human MC4R antagonism in cAMP assay; P32245; MC4R-expressing cells, MTII-stimulated cAMP, LANCE TR-FRET; inhibition, % at 6.5 µM; 360,000 compounds, 0.48% hits; AID 540295;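 active means inhibition above its plate's cutoff, the mean of tested wells on that plate plus 3 SD, cut at about 29% in these data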
Target sequence (P32245 whole entry, looked up): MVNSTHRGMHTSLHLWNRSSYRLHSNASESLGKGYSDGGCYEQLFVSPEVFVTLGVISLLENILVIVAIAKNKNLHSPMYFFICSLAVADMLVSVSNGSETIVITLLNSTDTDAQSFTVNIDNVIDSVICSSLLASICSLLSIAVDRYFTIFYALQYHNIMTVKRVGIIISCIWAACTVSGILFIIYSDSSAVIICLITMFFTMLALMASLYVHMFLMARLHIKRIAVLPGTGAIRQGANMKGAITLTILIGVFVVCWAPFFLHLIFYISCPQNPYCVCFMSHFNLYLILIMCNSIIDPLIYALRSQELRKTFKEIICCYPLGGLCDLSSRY
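Material: U2OS-MC4R stable cell line | Reagent: Melanotan II challenge after compound preincubation | Doses: One concentration, 6.5 µM nominal | Incubation: 30-min compound preincubation, 1-h Melanotan II challenge, 1-h detection, room temperature | Signal: TR-FRET cAMP assay | Replicates: One well per compound, no replicates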
ANO1 activ: activates or potentiates the mouse TMEM16A chloride channel; Q8BHY3; 340,000 compounds, 0.3% hits; HEK293 TMEM16A/YFP-H148Q/I152L, iodide quench fluorescence; stronger effect = lower value; AID 623877; B-score at 10 µM;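 active means fluorescence-ratio B-score plate-corrected deviation score at least 3 library SD below zero, with starting fluorescence score within 5 deviations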;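 further: channel opened by trigger with iodide after compound preincubation; score built on the fluorescence ratio of max minus min over baseline; more negative score means more quench and so TMEM16A activation or potentiation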
MC4R ag barr: agonists of human melanocortin 4 receptor (MC4R) beta-arrestin; U2OS MC4R beta-arrestin complementation, luminescence; percent of melanotan II response, DMSO zero; activation, % at 8.9 µM; 360,000 compounds, 0.98% hits;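 active means activation above a per-plate cutoff, the mean activation of sample wells on that plate plus 3 SD, cut at about 8% in these data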
A number is an active result; - = inactive; . = not tested or not shown.

SMILES	TMEM16A inh	CSC inhib	Beta cell apopt	MC4R antagonist	ANO1 activ	MC4R ag barr
O=C(Nc1cccnc1)c1ccc(Oc2ccccc2)cc1	25	-	-	-	-	-
O=C1c2ccccc2NC(c2ccc(-c3ccc(Br)cc3)o2)N1O (stereo unspecified)	-	103	-	-	-	-
N#C/C(=C(/O)c1ccc2c(c1)OCO2)c1nc2cc(C(F)(F)F)ccc2s1	100	79.4	-	-	-	-
Cc1ccc(/C=N\NC(=O)c2cc(OCC(F)(F)F)ccc2OCC(F)(F)F)cc1	-	.	-	-	-	14
Cc1cc(C)c(O)c(-c2cc(C(=O)Nc3ccc(S(=O)(=O)N4CCOCC4)cc3)[nH]n2)c1	25	88	.	-	-	-
CCC(CC)c1nnc(NC(=O)c2cccc(S(=O)(=O)N3CCc4ccccc43)c2)s1	-	-	-	-	-	-
COc1cccc(NC(=O)CN(C)C(C)C(=O)N2CCCCC2)c1 (stereo unspecified)	.	-	-	-	-	-
CCOc1ccc(OCc2cccc(C(=O)Nc3ccc(CN4CCCCC4)cc3)c2)cc1	-	79	-	-	-	-
Cc1cc(-c2ccccc2)nc2cc(C(=O)N(Cc3ccccc3)Cc3ccccc3)nn12	-	82.9	-	-	-	-
Cc1sc2ncnc(SCC(=O)N3c4ccccc4Sc4ccc(Cl)cc43)c2c1C	-	-	-	-	-	-
O=C(N/N=C/c1cccc(O)c1)c1cc(-c2ccc3c(c2)OCO3)n[nH]1	-	76	-	-	-	-
CCN1C(=O)[C@H]2[C@@H](c3ccc(-c4cccc(Cl)c4)c(OC)c3)N[C@@](CC(C)C)(C(=O)OC)[C@H]2C1=O	-	-	-	-	-	-
Cc1ccccc1C(=O)NC(=S)NCC1CCCO1 (stereo unspecified)	-	-	-	-	-	-
N#C/C(=N\Nc1ccc(Cl)cc1)C(=O)c1ccsc1	-	-	-	-	-	-
O=CNC(n1cnc2c(N3CCOCC3)ncnc21)C(Cl)(Cl)Cl (stereo unspecified)	-	-	-	-	-7.18	-
N#Cc1ccc(-c2ccc(F)cc2)nc1Oc1ccccc1	-	-	-	-	-	-
Cc1cccc(CSC(=N)N)c1	-	-	-	-	-	-
Cc1cc(C)nc(NC(=O)Nc2ccc(F)cc2F)n1	-	-	-	-	-	-
CCOc1ccc(CN(C)C(=O)CN2C(=O)NC(c3ccccc3)(c3ccccc3)C2=O)cc1	.	.	.	-	-	-
O=C(CNC(=O)c1ccc(S(=O)(=O)N2CCCC2)cc1)N/N=C/c1ccccc1Cl	-	-	-	-	-	-
CCOC(=O)N/N=C/c1cn(Cc2ccc(F)cc2)c2ccccc12	-	-	-	-	-	-
CCOc1ccc(C(=O)NCC(C)C)cc1	-	-	-	-	-	-
CN(C)CCN(C(=O)c1cc(Cl)sc1Cl)c1nc2ccc(F)cc2s1	-	-	-	-	-	-
CC(C)N1C(=O)S/C(=C/c2ccc(Sc3nc4ccccc4[nH]3)o2)C1=O	100	-	-	-	-	-
CC1CN(c2ccc([N+](=O)[O-])c(NCCOc3ccc(Cl)cc3)c2)CC(C)N1 (stereo unspecified)	-	108	-	-	-	-
SMILES	TMEM16A inh	CSC inhib	Beta cell apopt	MC4R antagonist	ANO1 activ	MC4R ag barr
CCCCCCSc1nsc(NC(=O)CC(C)C)n1	-	91	-	-	-	-
COc1cc(/C=N/N=C2\CC3CCC2(C)C3(C)C)ccc1O (stereo unspecified)	-	-	-	-	-	-
COc1ccc(Cc2nnc(N/N=C/c3ccc(O)cc3)[nH]c2=O)cc1OC	-	102.0	98.9	-	-	-
O=C(CN1C(=O)NC2(CCCCC2)C1=O)Nc1ccc(Cl)cc1	.	-	-	-	-	-
CCOC(=O)c1sc(NC(=O)c2ccc(S(=O)(=O)N(C)C)cc2)nc1C	-	-	-	-	-14	-
CCN(CC)S(=O)(=O)c1ccc(-c2nnc(SCc3nnc(-c4ccccc4)o3)o2)cc1	-	-	-	-	-	8.4
Cc1cc(C(=O)OCC(=O)Nc2cc(S(=O)(=O)N3CCOCC3)ccc2Cl)c(C)o1	-	-	-	-	-	-
O=C1CCCN1c1ccc(S(=O)(=O)NCCOc2ccccc2)cc1	-	-	-	-	-	-

Compound activity: PubChem BioAssay, several laboratories
